Test results as given in ChEMBL document CHEMBL3352188, “Synthesis, antimicrobial and molecular docking studies of enantiomerically pure N-alkylated β-amino alcohols from phenylpropanolamines” (2014).
Active and inactive are the calls of the source.

Experiments:
Candida albicans [1] = experiment: Antimicrobial activity against Candida albicans MTCC 227 at 1 mg/disc after 24 hrs by disc diffusion assay; assay type: functional
[2] = tested on: Salmonella enterica subsp. enterica serovar Paratyphi B; experiment: Antimicrobial activity against Salmonella paratyphi B after 24 hrs by two fold dilution method; assay type: functional
In short: (§1)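 Broth two-fold serial dilution in 96-well plates from 1000 to 7.81 µg/mL, compound in DMSO (2%). Inoculum was grown in MHB for 24 h at 37 °C; plates were incubated 24 h at 37 °C. 5 µL of broth was spotted onto MHA; MIC was the lowest concentration with no visible growth on agar. Streptomycin was the positive control.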

Staphylococcus aureus [3] = experiment: Antimicrobial activity against Staphylococcus aureus MTCC 96 after 24 hrs by two fold dilution method; assay type: functional; conditions: MTCC 96, 24 h; in short: as §1
Proteus vulgaris [4] = experiment: Antimicrobial activity against Proteus vulgaris MTCC 1771 after 24 hrs by two fold dilution method; assay type: functional; conditions: MTCC 1771, 24 h; in short: as §1
Malassezia pachydermatis [5] = experiment: Fungicidal activity against Malassezia pachydermatis after 48 to 72 hrs by two fold dilution method; assay type: functional
Klebsiella pneumoniae [6] = experiment: Antimicrobial activity against Klebsiella pneumoniae MTCC 109 after 24 hrs by two fold dilution method; assay type: functional; conditions: MTCC 109, 24 h; in short: as §1
[7] = tested on: Salmonella enterica subsp. enterica serovar Paratyphi B; experiment: Bactericidal activity against Salmonella paratyphi B after 24 hrs by two fold dilution method; assay type: functional
In short: (§2)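 Tubes held 5 mL MHB with two-fold dilutions from 1000 to 7.81 µg/mL and were inoculated with 5 × 10^5 to 1 × 10^6 cells in 0.1 mL MHB, incubated without shaking. Turbidity was checked at 20 h, tubes vortexed and re-incubated 4 h.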

Bacillus subtilis [8] = experiment: Bactericidal activity against Bacillus subtilis MTCC 441 after 24 hrs by two fold dilution method; assay type: functional; conditions: MTCC 441, 24 h; in short: as §2
Candida albicans [9] = experiment: Fungicidal activity against Candida albicans MTCC 227 after 48 to 72 hrs by two fold dilution method; assay type: functional
Malassezia pachydermatis [10] = experiment: Antimicrobial activity against Malassezia pachydermatis at 1 mg/disc after 24 hrs by disc diffusion assay; assay type: functional
Proteus vulgaris [11] = experiment: Bactericidal activity against Proteus vulgaris MTCC 1771 after 24 hrs by two fold dilution method; assay type: functional; conditions: MTCC 1771, 24 h; in short: as §2
Staphylococcus aureus [12] = experiment: Antimicrobial activity against Staphylococcus aureus MTCC 96 at 1 mg/disc after 24 hrs by disc diffusion assay; assay type: functional
In short: (§3)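 Disc diffusion on Mueller Hinton agar. Inoculum was grown in MHB for 24 h at 37 °C, swabbed onto the plates and dried for 10 min. Discs with 1 mg compound were left 30 min at room temperature for diffusion, then incubated at 37 °C for 24 h. Inhibition zone was read in mm; run twice. Solvent was the negative control, streptomycin the positive control.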

Shigella flexneri [13] = experiment: Antimicrobial activity against Shigella flexneri MTCC 1457 at 1 mg/disc after 24 hrs by disc diffusion assay; assay type: functional; in short: as §3
Klebsiella pneumoniae [14] = experiment: Antimicrobial activity against Klebsiella pneumoniae MTCC 109 at 1 mg/disc after 24 hrs by disc diffusion assay; assay type: functional; in short: as §3
Shigella flexneri [15] = experiment: Bactericidal activity against Shigella flexneri MTCC 1457 after 24 hrs by two fold dilution method; assay type: functional; conditions: MTCC 1457, 24 h; in short: as §2
Salmonella typhimurium [16] = experiment: Antimicrobial activity against Salmonella typhimurium MTCC 1251 at 1 mg/disc after 24 hrs by disc diffusion assay; assay type: functional, Salmonella enterica subsp. enterica serovar Typhimurium; in short: as §3
Pseudomonas aeruginosa [17] = experiment: Antimicrobial activity against Pseudomonas aeruginosa MTCC 741 after 24 hrs by two fold dilution method; assay type: functional; conditions: MTCC 741, 24 h; in short: as §1
Malassezia pachydermatis [18] = experiment: Antimicrobial activity against Malassezia pachydermatis after 48 to 72 hrs by two fold dilution method; assay type: functional
In short: (§4)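 Yeast was grown in Sabouraud dextrose broth at 28 °C for 48 h and tested per CLSI reference methods. Two-fold serial dilutions from 1000 to 7.81 µg/mL, compound in DMSO (2%), in 96-well plates, incubated 48–72 h at 28 °C. MIC was the lowest concentration with no visible fungal growth. Ketoconazole was the positive control.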

Micrococcus luteus [19] = experiment: Antimicrobial activity against Micrococcus luteus MTCC 106 at 1 mg/disc after 24 hrs by disc diffusion assay; assay type: functional; in short: as §3
Micrococcus luteus [20] = experiment: Bactericidal activity against Micrococcus luteus MTCC 106 after 24 hrs by two fold dilution method; assay type: functional; conditions: MTCC 106, 24 h; in short: as §2
Klebsiella aerogenes [21] = experiment: Antimicrobial activity against Enterobacter aerogenes MTCC 111 at 1 mg/disc after 24 hrs by disc diffusion assay; assay type: functional; in short: as §3
Pseudomonas aeruginosa [22] = experiment: Antimicrobial activity against Pseudomonas aeruginosa MTCC 741 at 1 mg/disc after 24 hrs by disc diffusion assay; assay type: functional; in short: as §3
[23] = tested on: Salmonella enterica subsp. enterica serovar Paratyphi B; experiment: Antimicrobial activity against Salmonella paratyphi B at 1 mg/disc after 24 hrs by disc diffusion assay; assay type: functional; in short: as §3
Salmonella typhimurium [24] = experiment: Bactericidal activity against Salmonella typhimurium MTCC 1251 after 24 hrs by two fold dilution method; assay type: functional, Salmonella enterica subsp. enterica serovar Typhimurium; conditions: Salmonella enterica, MTCC 1251, 24 h; in short: as §2
Pseudomonas aeruginosa [25] = experiment: Bactericidal activity against Pseudomonas aeruginosa MTCC 741 after 24 hrs by two fold dilution method; assay type: functional; conditions: MTCC 741, 24 h; in short: as §2
Bacillus subtilis [26] = experiment: Antimicrobial activity against Bacillus subtilis MTCC 441 after 24 hrs by two fold dilution method; assay type: functional; conditions: MTCC 441, 24 h; in short: as §1
Proteus vulgaris [27] = experiment: Antimicrobial activity against Proteus vulgaris MTCC 1771 at 1 mg/disc after 24 hrs by disc diffusion assay; assay type: functional; in short: as §3
Staphylococcus aureus [28] = experiment: Bactericidal activity against Staphylococcus aureus MTCC 96 after 24 hrs by two fold dilution method; assay type: functional; conditions: MTCC 96, 24 h; in short: as §2
Staphylococcus aureus [29] = experiment: Antimicrobial activity against […] Staphylococcus aureus MTCC 96 at 1 mg/disc after 24 hrs by disc diffusion assay; assay type: functional; in short: as §3
Micrococcus luteus [30] = experiment: Antimicrobial activity against Micrococcus luteus MTCC 106 after 24 hrs by two fold dilution method; assay type: functional; conditions: MTCC 106, 24 h; in short: as §1
Salmonella typhimurium [31] = experiment: Antimicrobial activity against Salmonella typhimurium MTCC 1251 after 24 hrs by two fold dilution method; assay type: functional, Salmonella enterica subsp. enterica serovar Typhimurium; conditions: Salmonella enterica, MTCC 1251, 24 h; in short: as §1
Shigella flexneri [32] = experiment: Antimicrobial activity against Shigella flexneri MTCC 1457 after 24 hrs by two fold dilution method; assay type: functional; conditions: MTCC 1457, 24 h; in short: as §1
Klebsiella pneumoniae [33] = experiment: Bactericidal activity against Klebsiella pneumoniae MTCC 109 after 24 hrs by two fold dilution method; assay type: functional; conditions: MTCC 109, 24 h; in short: as §2
Staphylococcus aureus [34] = experiment: Antimicrobial activity against methicillin-resistant Staphylococcus aureus MTCC 96 after 24 hrs by two fold dilution method; assay type: functional; conditions: MTCC 96, 24 h; in short: as §1
Candida albicans [35] = experiment: Antimicrobial activity against Candida albicans MTCC 227 after 48 to 72 hrs by two fold dilution method; assay type: functional; in short: as §4
Klebsiella aerogenes [36] = experiment: Bactericidal activity against Enterobacter aerogenes MTCC 111 after 24 hrs by two fold dilution method; assay type: functional; conditions: MTCC 111, 24 h; in short: as §2
Staphylococcus aureus [37] = experiment: Bactericidal activity against methicillin-resistant Staphylococcus aureus MTCC 96 after 24 hrs by two fold dilution method; assay type: functional; conditions: MTCC 96, 24 h; in short: as §2
Klebsiella aerogenes [38] = experiment: Antimicrobial activity against Enterobacter aerogenes MTCC 111 after 24 hrs by two fold dilution method; assay type: functional; conditions: MTCC 111, 24 h; in short: as §1
Bacillus subtilis [39] = experiment: Antimicrobial activity against Bacillus subtilis MTCC 441 at 1 mg/disc after 24 hrs by disc diffusion assay; assay type: functional; in short: as §3

CC(C)C[C@@H](C)N[C@@H](C)[C@H](O)c1ccccc1.Cl
15 mm: inhibition zone (IZ) (Shigella flexneri [13]) | inhibition zone (IZ) (Proteus vulgaris [27]) | inhibition zone (IZ) (Bacillus subtilis [39])
14 mm: inhibition zone (IZ) (Salmonella typhimurium [16]) | inhibition zone (IZ) (Klebsiella aerogenes [21])
13 mm: inhibition zone (IZ) [23]
16 mm: inhibition zone (IZ) (Malassezia pachydermatis [10]) | inhibition zone (IZ) (Klebsiella pneumoniae [14]) | inhibition zone (IZ) (Micrococcus luteus [19]) | inhibition zone (IZ) (Staphylococcus aureus [29])
62.5 µg/mL: MIC (Staphylococcus aureus [3]) | MFC (Malassezia pachydermatis [5]) | MIC (Klebsiella pneumoniae [6]) | MFC (Candida albicans [9]) | MIC (Pseudomonas aeruginosa [17]) | MIC (Malassezia pachydermatis [18]) | MBC (Micrococcus luteus [20]) | MIC (Micrococcus luteus [30]) | MBC (Klebsiella pneumoniae [33]) | MIC (Staphylococcus aureus [34]) | MIC (Candida albicans [35])
17 mm: inhibition zone (IZ) (Candida albicans [1]) | inhibition zone (IZ) (Staphylococcus aureus [12]) | inhibition zone (IZ) (Pseudomonas aeruginosa [22])
250 µg/mL: MBC [7] | MBC (Bacillus subtilis [8]) | MBC (Proteus vulgaris [11]) | MBC (Shigella flexneri [15]) | MBC (Salmonella typhimurium [24])
125 µg/mL: MIC [2] | MIC (Proteus vulgaris [4]) | MBC (Pseudomonas aeruginosa [25]) | MIC (Bacillus subtilis [26]) | MBC (Staphylococcus aureus [28]) | MIC (Salmonella typhimurium [31]) | MIC (Shigella flexneri [32]) | MBC (Klebsiella aerogenes [36]) | MBC (Staphylococcus aureus [37]) | MIC (Klebsiella aerogenes [38])

COc1ccc([C@H](C)N[C@H](C)[C@@H](O)c2ccccc2)cc1.Cl
125 µg/mL: MIC [2] | MBC (Bacillus subtilis [8]) | MBC (Proteus vulgaris [11]) | MBC (Shigella flexneri [15]) | MIC (Pseudomonas aeruginosa [17]) | MBC (Micrococcus luteus [20]) | MBC (Staphylococcus aureus [28]) | MIC (Salmonella typhimurium [31]) | MBC (Klebsiella pneumoniae [33]) | MBC (Klebsiella aerogenes [36]) | MBC (Staphylococcus aureus [37])
14 mm: inhibition zone (IZ) (Salmonella typhimurium [16]) | inhibition zone (IZ) (Pseudomonas aeruginosa [22])
16 mm: inhibition zone (IZ) (Candida albicans [1])
62.5 µg/mL: MIC (Staphylococcus aureus [3]) | MIC (Proteus vulgaris [4]) | MFC (Malassezia pachydermatis [5]) | MIC (Klebsiella pneumoniae [6]) | MFC (Candida albicans [9]) | MIC (Malassezia pachydermatis [18]) | MIC (Bacillus subtilis [26]) | MIC (Micrococcus luteus [30]) | MIC (Shigella flexneri [32]) | MIC (Staphylococcus aureus [34]) | MIC (Candida albicans [35]) | MIC (Klebsiella aerogenes [38])
250 µg/mL: MBC [7] | MBC (Salmonella typhimurium [24]) | MBC (Pseudomonas aeruginosa [25])
18 mm: inhibition zone (IZ) (Klebsiella aerogenes [21]) | inhibition zone (IZ) (Proteus vulgaris [27]) | inhibition zone (IZ) (Staphylococcus aureus [29]) | inhibition zone (IZ) (Bacillus subtilis [39])
19 mm: inhibition zone (IZ) (Malassezia pachydermatis [10]) | inhibition zone (IZ) (Micrococcus luteus [19])
17 mm: inhibition zone (IZ) (Staphylococcus aureus [12]) | inhibition zone (IZ) (Shigella flexneri [13]) | inhibition zone (IZ) (Klebsiella pneumoniae [14]) | inhibition zone (IZ) [23]

CN[C@@H]1[C@H](O[C@H]2[C@H](O[C@H]3[C@H](O)[C@@H](O)[C@H](N=C(N)N)[C@@H](O)[C@@H]3N=C(N)N)O[C@@H](C)[C@]2(O)C=O)O[C@@H](CO)[C@H](O)[C@H]1O [STREPTOMYCIN]
18 mm: inhibition zone (IZ) (Salmonella typhimurium [16])
22 mm: inhibition zone (IZ) (Klebsiella aerogenes [21])
14 mm: inhibition zone (IZ) (Staphylococcus aureus [12])
25 µg/mL: MIC (Proteus vulgaris [4]) | MIC (Pseudomonas aeruginosa [17]) | MIC (Klebsiella aerogenes [38])
30 µg/mL: MIC (Salmonella typhimurium [31])
20 mm: inhibition zone (IZ) (Klebsiella pneumoniae [14])
26 mm: inhibition zone (IZ) (Micrococcus luteus [19])
6.25 µg/mL: MIC (Staphylococcus aureus [3]) | MIC (Klebsiella pneumoniae [6]) | MIC (Bacillus subtilis [26]) | MIC (Micrococcus luteus [30]) | MIC (Shigella flexneri [32]) | MIC (Staphylococcus aureus [34])
30 mm: inhibition zone (IZ) (Shigella flexneri [13]) | inhibition zone (IZ) (Pseudomonas aeruginosa [22]) | inhibition zone (IZ) [23] | inhibition zone (IZ) (Proteus vulgaris [27]) | inhibition zone (IZ) (Staphylococcus aureus [29]) | inhibition zone (IZ) (Bacillus subtilis [39])
62.5 µg/mL: MIC [2]

CC[C@H](C)N[C@H](C)[C@@H](O)c1ccccc1.Cl (mixture of isomers)
10 mm: inhibition zone (IZ) (Malassezia pachydermatis [10]) | inhibition zone (IZ) (Salmonella typhimurium [16]) | inhibition zone (IZ) (Micrococcus luteus [19]) | inhibition zone (IZ) (Pseudomonas aeruginosa [22]) | inhibition zone (IZ) (Proteus vulgaris [27])
inactive: inhibition zone (IZ) (Candida albicans [1]) | inhibition zone (IZ) (Staphylococcus aureus [12]) | inhibition zone (IZ) (Shigella flexneri [13]) | inhibition zone (IZ) (Klebsiella pneumoniae [14]) | inhibition zone (IZ) (Klebsiella aerogenes [21]) | inhibition zone (IZ) [23] | inhibition zone (IZ) (Staphylococcus aureus [29]) | inhibition zone (IZ) (Bacillus subtilis [39])
